ChEMBL document CHEMBL4819139, “Green synthesis of therapeutically active 1,3,4-oxadiazoles as antioxidants, selective COX-2 inhibitors and their in silico studies” (Bioorg Med Chem Lett, 2021)
≈ marks a conversion by molar mass, not a printed value.

Assays:
[1] = target: T1, Prostaglandin G/H synthase 2 (Homo sapiens, UniProt P35354); assay: Inhibition of COX-2 (unknown origin)
T1 sequence (P35354 whole entry): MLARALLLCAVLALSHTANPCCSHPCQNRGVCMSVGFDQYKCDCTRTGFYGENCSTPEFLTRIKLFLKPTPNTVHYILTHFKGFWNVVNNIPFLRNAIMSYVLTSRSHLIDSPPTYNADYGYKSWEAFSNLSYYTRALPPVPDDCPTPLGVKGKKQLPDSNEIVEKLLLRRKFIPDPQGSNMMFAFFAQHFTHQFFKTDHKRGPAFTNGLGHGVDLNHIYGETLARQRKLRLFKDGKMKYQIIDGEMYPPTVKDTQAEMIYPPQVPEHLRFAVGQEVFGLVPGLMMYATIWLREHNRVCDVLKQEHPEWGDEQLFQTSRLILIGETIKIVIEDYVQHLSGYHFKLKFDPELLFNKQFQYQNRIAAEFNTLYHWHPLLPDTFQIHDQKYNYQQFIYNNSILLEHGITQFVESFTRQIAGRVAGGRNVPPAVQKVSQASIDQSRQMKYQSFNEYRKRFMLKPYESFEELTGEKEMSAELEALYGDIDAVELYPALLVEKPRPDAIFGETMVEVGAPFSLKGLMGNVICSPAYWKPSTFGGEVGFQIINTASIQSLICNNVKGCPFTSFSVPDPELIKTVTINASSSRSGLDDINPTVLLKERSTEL
How it was run: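 Percent COX-2 inhibition was measured at several compound concentrations. Mefenamic acid served as the reference standard.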

[2] = Antioxidant activity assessed as DPPH free radical scavenging activity in iron free medium; format: functional
[3] = target: Prostaglandin G/H synthase 1 (Homo sapiens, UniProt P23219); assay: Inhibition of COX-1 (unknown origin)
Prostaglandin G/H synthase 1, sequence (P23219 whole entry): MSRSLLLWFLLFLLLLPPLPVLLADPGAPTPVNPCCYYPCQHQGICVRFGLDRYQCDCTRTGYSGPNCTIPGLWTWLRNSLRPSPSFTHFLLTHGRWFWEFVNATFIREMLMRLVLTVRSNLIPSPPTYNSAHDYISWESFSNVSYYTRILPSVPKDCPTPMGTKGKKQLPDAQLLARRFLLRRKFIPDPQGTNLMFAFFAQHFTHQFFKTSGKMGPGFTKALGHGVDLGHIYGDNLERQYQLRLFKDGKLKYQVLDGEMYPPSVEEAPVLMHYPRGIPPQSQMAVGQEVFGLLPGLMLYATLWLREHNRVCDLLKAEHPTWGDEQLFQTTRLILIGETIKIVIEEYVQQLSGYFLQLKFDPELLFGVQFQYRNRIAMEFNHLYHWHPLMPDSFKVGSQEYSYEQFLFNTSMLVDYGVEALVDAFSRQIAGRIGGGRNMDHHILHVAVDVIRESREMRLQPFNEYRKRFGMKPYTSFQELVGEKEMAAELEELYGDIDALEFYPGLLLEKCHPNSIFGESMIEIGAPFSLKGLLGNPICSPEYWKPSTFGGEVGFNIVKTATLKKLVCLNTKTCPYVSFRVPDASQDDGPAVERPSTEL

With Cc1cc(C)c2c(CSc3nnc(CSc4nc5ccccc5o4)o3)cc(=O)oc2c1 the IC50 [1] was 55.4 µM, the IC50 [2] was 33.41 µg/mL (≈ 74 µM) and the IC50 [3] was 1120 µM.

O=c1cc(CSc2nnc(CSc3nc4ccccc4o3)o2)c2ccc3ccccc3c2o1 showed an IC50 [1] of 27.1 µM, an IC50 [2] of 23.71 µg/mL (≈ 50.1 µM) and an IC50 [3] of 919 µM.

Cc1ccc2oc(=O)cc(CSc3nnc(CSc4nc5ccccc5o4)o3)c2c1 showed an IC50 [1] of 45.6 µM, an IC50 [2] of 24.04 µg/mL (≈ 54.9 µM) and an IC50 [3] of 562 µM.

Work on O=c1cc(CSc2nnc(CSc3nc4ccccc4o3)o2)c2c(ccc3ccccc32)o1 yielded an IC50 [1] of 51.9 µM, an IC50 [2] of 45.86 µg/mL (≈ 96.8 µM) and an IC50 [3] of 226 µM.

For O=c1cc(CSc2nnc(CSc3nc4cc(Cl)ccc4o3)o2)c2c(ccc3ccccc32)o1, the IC50 [1] was 34.8 µM, the IC50 [2] was 26.78 µg/mL (≈ 52.7 µM) and the IC50 [3] was 642 µM.

O=c1cc(CSc2nnc(CSc3nc4cc(Cl)ccc4o3)o2)c2ccc3ccccc3c2o1 gave an IC50 [1] of 22.3 µM, an IC50 [2] of 23.95 µg/mL (≈ 47.1 µM) and an IC50 [3] of 558 µM.

For Cc1cc(C)c2c(CSc3nnc(CSc4nc5cc(Cl)ccc5o4)o3)cc(=O)oc2c1, the IC50 [1] was 27.2 µM, the IC50 [2] was 26.98 µg/mL (≈ 55.5 µM) and the IC50 [3] was 505 µM.

In the case of COc1ccc2oc(=O)cc(CSc3nnc(CSc4nc5cc(Cl)ccc5o4)o3)c2c1, the IC50 [1] is reported as 91.3 µM, the IC50 [2] is reported as 52.85 µg/mL (≈ 108 µM) and the IC50 [3] is reported as 1180 µM.

Work on COc1ccc2oc(=O)cc(CSc3nnc(CSc4nc5ccccc5o4)o3)c2c1 yielded an IC50 [1] of 72.6 µM, an IC50 [2] of 63.09 µg/mL (≈ 139 µM) and an IC50 [3] of 230 µM.

Cc1ccc2c(CSc3nnc(CSc4nc5cc(Cl)ccc5o4)o3)cc(=O)oc2c1 gave an IC50 [1] of 29 µM, an IC50 [2] of 27.73 µg/mL (≈ 58.8 µM) and an IC50 [3] of 308 µM.

For Cc1ccc2c(CSc3nnc(CSc4nc5ccccc5o4)o3)cc(=O)oc2c1, the IC50 [1] was 54.3 µM, the IC50 [2] was 49.87 µg/mL (≈ 114 µM) and the IC50 [3] was 199 µM.

Cc1ccc2oc(=O)cc(CSc3nnc(CSc4nc5cc(Cl)ccc5o4)o3)c2c1 gave an IC50 [1] of 115 µM, an IC50 [2] of 48.69 µg/mL (≈ 103 µM) and an IC50 [3] of 437 µM.

O=C1O[C@H]([C@@H](O)CO)C(O)=C1O [ASCORBIC ACID] gave an IC50 [2] of 25.74 µg/mL (≈ 146 µM).

Cc1cccc(Nc2ccccc2C(=O)O)c1C [MEFENAMIC ACID] gave an IC50 [1] of 104 µM and an IC50 [3] of 772 µM.
